Experimental data from ChEMBL document CHEMBL2331282, “9-[2-(R)-(Phosphonomethoxy)propyl]-2,6-diaminopurine (R)-PMPDAP and its prodrugs: optimized preparation, including identification of by-products formed, and antiviral evaluation in vitro” (Bioorg Med Chem, 2013).
Active and inactive are the calls of the source. No cut-off for these calls is given here.

Key:
[1] = Cytotoxicity against cat CRFK cells assessed as decrease in cell viability after 3 days by CellTiter 96 Aqueous One solution assay; format: cell-based, Felis catus; settings: 72 h
MT4 = test: Cytotoxicity against human MT4 cells assessed as decrease in cell viability after 5 days by CellTiter Glo assay; format: cell-based; settings: mt4, 120 h
Summary of the method: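 MT-4 cells, 2000/well, in RPMI 1640 with 10% FBS plus penicillin/streptomycin; 3-fold serial dilutions, 10 concentrations, final DMSO ≤0.5%; 10 µM puromycin and 0.5% DMSO controls.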

[2] = test system: Feline immunodeficiency virus; test: Antiviral activity against Feline immunodeficiency virus infected in cat CRFK cells assessed as decrease in FIV p24 antigen level treated post-viral infection measured after 6 days by ELISA; format: functional, organism-based; settings: 144 h
Summary of the method: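 CrFK cells (5000/well) pre-seeded 24 h at 37 °C, 5% CO2; washed with PBS containing 50 µg/ml DEAE-dextran, inoculated with 100 CCID50 FIV plus serial compound dilutions; after 2 h washed and overlaid with 5% FCS DMEM plus compound.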

[3] = test system: Human immunodeficiency virus 1; test: Antiviral activity against Human immunodeficiency virus 1 3B infected in human MT4 cells assessed as reduction of virus-induced cytopathicity treated post-viral infection measured after 5 days by Cell-Titer Glo assay; format: functional, organism-based; settings: MT4, 120 h
[4] = test system: Mammalian orthoreovirus 1; test: Antiviral activity against Reovirus 1 infected in dog MDCK cells assessed as reduction of virus-induced cytopathogenicity; format: functional, organism-based; settings: Mammalian orthoreovirus 1, MDCK
Human respirovirus 3 = test: Antiviral activity against Parainfluenza virus 3 infected in dog MDCK cells assessed as reduction of virus-induced cytopathogenicity; format: functional, organism-based; settings: Human respirovirus 3, MDCK
[5] = test system: Respiratory syncytial virus; test: Antiviral activity against Respiratory syncytial virus infected in human HeLa cells assessed as reduction of virus-induced cytopathogenicity; format: functional, organism-based
Coxsackievirus B4 [6] = test: Antiviral activity against Coxsackievirus B4 infected in human HeLa cells assessed as reduction of virus-induced cytopathogenicity; format: functional, organism-based; settings: Enterovirus B
[7] = test system: Vesicular stomatitis virus; test: Antiviral activity against Vesicular stomatitis virus infected in human HeLa cells assessed as reduction of virus-induced cytopathogenicity; format: functional, organism-based
Feline coronavirus = test: Antiviral activity against Feline coronavirus infected in cat CRFK cells assessed as reduction of virus-induced cytopathogenicity; format: functional, organism-based; settings: Alphacoronavirus 1, CRFK
Felid alphaherpesvirus 1 [8] = test: Antiviral activity against Feline herpes virus infected in cat CRFK cells assessed as reduction of virus-induced cytopathogenicity; format: functional, organism-based; settings: Felid alphaherpesvirus 1, CRFK
[9] = test system: Vesicular stomatitis virus; test: Antiviral activity against Vesicular stomatitis virus infected in human HEL cells assessed as reduction of virus-induced cytopathogenicity; format: functional, organism-based
Human alphaherpesvirus 2 [10] = test: Antiviral activity against Herpes simplex virus 2 infected in human HEL cells assessed as reduction of virus-induced cytopathogenicity; format: functional, organism-based; settings: Human alphaherpesvirus 2, HEL
Human alphaherpesvirus 1 [11] = test: Antiviral activity against Herpes simplex virus 1 infected in human HEL cells assessed as reduction of virus-induced cytopathogenicity; format: functional, organism-based; settings: Human alphaherpesvirus 1, HEL
Human betaherpesvirus 5 [12] = test: Antiviral activity against Human cytomegalovirus infected in human HEL cells assessed as reduction of virus-induced cytopathogenicity; format: functional, organism-based; settings: Human betaherpesvirus 5, HEL
[13] = test system: Human immunodeficiency virus 2; test: Antiviral activity against Human immunodeficiency virus 2 infected in human CEM cells assessed as reduction of virus-induced cytopathogenicity; format: functional, organism-based; settings: Human immunodeficiency virus 2, CCRF-CEM
[14] = test system: Human immunodeficiency virus 1; test: Antiviral activity against Human immunodeficiency virus 1 infected in human CEM cells assessed as reduction of virus-induced cytopathogenicity; format: functional, organism-based; settings: Human immunodeficiency virus 1, CCRF-CEM
[15] = Cytotoxicity against cat CRFK cells assessed as alteration of cell morphology up to 100 uM by microscopic analysis; format: cell-based, Felis catus
[16] = Cytotoxicity against dog MDCK cells assessed as alteration of cell morphology up to 100 uM by microscopic analysis; format: cell-based, Canis lupus familiaris
[17] = Cytotoxicity against human HeLa cells assessed as alteration of cell morphology up to 100 uM by microscopic analysis; format: cell-based
[18] = Cytotoxicity against human HEL cells assessed as alteration of cell morphology up to 100 uM by microscopic analysis; format: cell-based
[19] = Cytotoxicity against human CEM cells assessed as alteration of cell morphology by microscopic analysis; format: cell-based; settings: CEM cells (CCRF-CEM)
Punta Toro virus [20] = test: Antiviral activity against Punta Toro virus infected in dog MDCK cells assessed as reduction of virus-induced cytopathogenicity; format: functional, organism-based
Coxsackievirus B4 [21] = test: Antiviral activity against Coxsackievirus B4 infected in dog MDCK cells assessed as reduction of virus-induced cytopathogenicity; format: functional, organism-based; settings: Enterovirus B
Sindbis virus = test: Antiviral activity against Sindbis virus infected in dog MDCK cells assessed as reduction of virus-induced cytopathogenicity; format: functional, organism-based
Human alphaherpesvirus 3 [22] = test: Antiviral activity against TK- Varicella zoster virus O7-1; format: functional, organism-based; settings: Human alphaherpesvirus 3, O7-1
Human alphaherpesvirus 3 [23] = test: Antiviral activity against TK+ Varicella zoster virus OKA; format: functional; settings: Human alphaherpesvirus 3, strain Oka vaccine
Human betaherpesvirus 5 [24] = test: Antiviral activity against Human cytomegalovirus at non-toxic concentration; format: functional, organism-based
Vaccinia virus = test: Antiviral activity against Vaccinia virus at non-toxic concentration; format: functional, organism-based; settings: Orthopoxvirus vaccinia
Felid alphaherpesvirus 1 [25] = test: Antiviral activity against Feline herpes virus at non-toxic concentration; format: functional, organism-based
Human alphaherpesvirus 2 [26] = test: Antiviral activity against Herpes simplex virus 2 at non-toxic concentration; format: functional, organism-based
Human alphaherpesvirus 1 [27] = test: Antiviral activity against Herpes simplex virus 1 at non-toxic concentration; format: functional, organism-based
Punta Toro virus [28] = test: Antiviral activity against Punta Toro virus infected in african green monkey Vero cells; format: functional, organism-based
Coxsackievirus B4 [29] = test: Antiviral activity against Coxsackievirus B4 infected in african green monkey Vero cells; format: functional, organism-based; settings: Enterovirus B

With `CCOC(=O)[C@H](C)NP(=O)(CO[C@H](C)Cn1cnc2c(N)nc(N)nc21)N[C@@H](C)C(=O)OCC` the CC50 [1] was 215 µM, the CC50 (MT4) was greater than 100 µM and the EC50 [2] was 1.1 µM. The EC50 [3] was 0.29 µM.
Work on `C[C@@H](O)CNc1nc(N)nc2c1ncn2C[C@@H](C)O` yielded an EC50 [4] greater than 100 µg/mL, an EC50 (Human respirovirus 3) greater than 100 µg/mL and an EC50 [5] greater than 100 µg/mL. It also gave an EC50 (Coxsackievirus B4 [6]) greater than 100 µg/mL, an EC50 [7] greater than 100 µg/mL and an EC50 (Feline coronavirus) greater than 100 µg/mL. For the same compound, the EC50 (Felid alphaherpesvirus 1 [8]) was greater than 100 µg/mL, the EC50 [9] was greater than 100 µg/mL and the EC50 (Human alphaherpesvirus 2 [10]) was greater than 100 µg/mL. For the same compound, the EC50 (Human alphaherpesvirus 1 [11]) was greater than 100 µg/mL, the EC50 (Human betaherpesvirus 5 [12]) was greater than 100 µg/mL and the EC50 [13] was greater than 100 µg/mL. The EC50 [14] was greater than 100 µg/mL, the MCC [15] was greater than 100 µg/mL and the MCC [16] was greater than 100 µg/mL. For the same compound, the MCC [17] was greater than 100 µg/mL, the MCC [18] was greater than 100 µg/mL and the MCC [19] was greater than 100 µg/mL. It also gave an EC50 (Punta Toro virus [20]) greater than 100 µg/mL, an EC50 (Coxsackievirus B4 [21]) greater than 100 µg/mL and an EC50 (Sindbis virus) greater than 100 µg/mL.
Compound `C[C@H](Cn1cnc2c(NCP(=O)(O)O)nc(N)nc21)OCP(=O)(O)O` has an EC50 [4] greater than 100 µg/mL, an EC50 (Human respirovirus 3) greater than 100 µg/mL and an EC50 [5] greater than 100 µg/mL. The EC50 (Coxsackievirus B4 [6]) was greater than 100 µg/mL, the EC50 [7] was greater than 100 µg/mL and the EC50 (Feline coronavirus) was greater than 100 µg/mL. The EC50 (Felid alphaherpesvirus 1 [8]) was greater than 100 µg/mL, the EC50 [9] was greater than 100 µg/mL and the EC50 (Human alphaherpesvirus 2 [10]) was greater than 100 µg/mL. The EC50 (Human alphaherpesvirus 1 [11]) was greater than 100 µg/mL, the EC50 (Human betaherpesvirus 5 [12]) was greater than 100 µg/mL and the EC50 [13] was greater than 100 µg/mL. For the same compound, the EC50 [14] was greater than 100 µg/mL, the MCC [15] was greater than 100 µg/mL and the MCC [16] was greater than 100 µg/mL. The MCC [17] was greater than 100 µg/mL, the MCC [18] was greater than 100 µg/mL and the MCC [19] was greater than 100 µg/mL. It also gave an EC50 (Punta Toro virus [20]) greater than 100 µg/mL, an EC50 (Coxsackievirus B4 [21]) greater than 100 µg/mL and an EC50 (Sindbis virus) greater than 100 µg/mL.
With `C[C@@H](O)CNc1nc(N)c2ncn(C[C@@H](C)O)c2n1` the EC50 [4] was greater than 100 µg/mL, the EC50 (Human respirovirus 3) was greater than 100 µg/mL and the EC50 [5] was greater than 100 µg/mL. It also gave an EC50 (Coxsackievirus B4 [6]) greater than 100 µg/mL, an EC50 [7] greater than 100 µg/mL and an EC50 (Feline coronavirus) greater than 100 µg/mL. The EC50 (Felid alphaherpesvirus 1 [8]) was greater than 100 µg/mL, the EC50 [9] was greater than 100 µg/mL and the EC50 (Human alphaherpesvirus 2 [10]) was greater than 100 µg/mL. It also gave an EC50 (Human alphaherpesvirus 1 [11]) greater than 100 µg/mL, an EC50 (Human betaherpesvirus 5 [12]) greater than 100 µg/mL and an EC50 [13] greater than 100 µg/mL. The EC50 [14] was greater than 100 µg/mL, the MCC [15] was greater than 100 µg/mL and the MCC [16] was greater than 100 µg/mL. For the same compound, the MCC [17] was greater than 100 µg/mL, the MCC [18] was greater than 100 µg/mL and the MCC [19] was greater than 100 µg/mL. For the same compound, the EC50 (Punta Toro virus [20]) was greater than 100 µg/mL, the EC50 (Coxsackievirus B4 [21]) was greater than 100 µg/mL and the EC50 (Sindbis virus) was greater than 100 µg/mL.
For `CCCCCCCCCCCCCCCCOCCCOP(=O)([O-])CO[C@H](C)Cn1cnc2c(N)nc(N)nc21.[Na+]`, the EC50 (Human alphaherpesvirus 3 [22]) was 0.058 µg/mL, the EC50 (Human alphaherpesvirus 3 [23]) was less than 0.032 µg/mL and the Activity (Human betaherpesvirus 5 [24]) was “inactive”. The Activity (Vaccinia virus) was “inactive”, the Activity (Felid alphaherpesvirus 1 [25]) was “inactive” and the Activity (Human alphaherpesvirus 2 [26]) was “inactive”. The Activity (Human alphaherpesvirus 1 [27]) was “inactive”, the EC50 (Punta Toro virus [28]) was 12 µg/mL and the CC50 [1] was 96 µM. The EC50 (Coxsackievirus B4 [29]) was 9 µg/mL, the CC50 (MT4) was 19.8 µM and the EC50 [2] was 0.00058 µM. For the same compound, the EC50 [3] was 0.00224 µM.
`C[C@H](Cn1cnc2c(N)nc(N)nc21)OCP(=O)(O)O` gave a CC50 [1] greater than 500 µM, a CC50 (MT4) greater than 100 µM and an EC50 [2] of 0.12 µM. The EC50 [3] was 0.94 µM.
